System: Hepatitis B virus
Experiment: Antiviral activity against HBV infected in human HepG2.2.15 cells assessed as inhibition of viral DNA level incubated for 3 days followed by medium replacement measured after 3 days by RT-PCR method
Format: functional, organism-based
Settings: HepG2.2.15, 72 h
Outline: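 HepG2.2.15 cells seeded at 4 × 10^4 cells/well, compound exposure 3 days, then fresh medium and a further 3-day incubation. Supernatants collected and stored at −80 °C. HBV DNA extracted from supernatant and quantified by qPCR. IC50 reported as the mean of three experiments.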

Row | Structure (SMILES) | IC50 [µM]
1 | CCOC(=O)C1=C2CCCN2C(c2nccs2)=NC1c1ccc(F)cc1Br (centres undefined) | 0.21
2 | CCOC(=O)C1=C2CCCN2C(c2nccs2)=NC1c1cnn(C)c1 (centres undefined) | > 10
3 | CCOC(=O)C1=C2CCCN2C(c2nccs2)=NC1c1c(F)cccc1Cl (centres undefined) | > 10
4 | O=C(OCC(F)F)C1=C2CCCN2C(c2nccs2)=NC1c1ccc(F)cc1Cl (centres undefined) | 2
5 | CCOC(=O)C1=C2CCCN2C(c2nccs2)=NC1c1ccc(F)cc1C (centres undefined) | 0.45
6 | CONC(=O)C1=C2CCCN2C(c2nccs2)=NC1c1ccc(F)cc1Cl (centres undefined) | 5
7 | CCOC(=O)C1=C2C[C@H](NS(C)(=O)=O)CN2C(c2nccs2)=N[C@H]1c1ccc(F)cc1Cl | 10
8 | CCOC(=O)C1=C2CCCN2C(c2cnn(C)c2)=NC1c1ccc(F)cc1Cl (centres undefined) | > 10
9 | CCOC(=O)C1=C2CCCN2C(c2nccs2)=NC1c1nccs1 (centres undefined) | > 10
10 | CCOC(=O)C1=C2CCCN2C(c2nccn2C)=NC1c1ccc(F)cc1Cl (centres undefined) | 2
11 | CCOC(=O)C1=C2CCCN2C(c2nccs2)=NC1c1ccc(F)c(F)c1 (centres undefined) | 0.43
12 | CCOC(=O)C1=C2CNCCN2C(c2nccs2)=NC1c1ccc(F)cc1Br (centres undefined) | 9.3
13 | COCCOC(=O)C1=C2CCCN2C(c2nccs2)=NC1c1ccc(F)cc1Cl (centres undefined) | > 10
14 | CCOC(=O)C1=C2COCCN2C(c2nccs2)=NC1c1ccc(F)cc1Br (centres undefined) | 2.5
15 | COC(=O)C1=C2C[C@H](NC(=O)OC(C)(C)C)CN2C(c2nccs2)=N[C@H]1c1ccc(F)cc1Cl | 30
16 | CCOC(=O)C1=C2CCCN2C(c2ncc(F)cc2F)=NC1c1ccc(F)cc1Cl (centres undefined) | 1.6
17 | COC(=O)C1=C2C[C@H](NS(C)(=O)=O)CN2C(c2nccs2)=N[C@H]1c1ccc(F)c(F)c1F | 10
18 | CCOC(=O)C1=C2C[C@H](O)CN2C(c2nccs2)=NC1c1ccc(F)cc1Cl (some centres undefined) | 320
19 | CCOC(=O)C1=C2CCCN2C(c2nccs2)=NC1c1ccncc1Cl (centres undefined) | > 10
20 | CCOC(=O)C1=C2CCCN2C(c2ccccn2)=NC1c1ccc(F)cc1Cl (centres undefined) | > 10
21 | CCOC(=O)C1=C2CCCN2C(N2CCOCC2)=NC1c1ccc(F)cc1Cl (centres undefined) | > 10
22 | COC(=O)C1=C2CCCN2C(c2nccs2)=NC1c1ccc(F)cc1Cl (centres undefined) | 0.32
23 | CCOC(=O)C1=C2CCCN2C(c2nccs2)=NC1c1ccc(F)cc1Cl (centres undefined) | 0.3
24 | COC(=O)C1=C(C)NC(c2ncc(F)cc2F)=N[C@H]1c1ccc(F)cc1Cl | 0.075

Source: ChEMBL document CHEMBL4130455, “Design, Synthesis, and Evaluation of Tetrahydropyrrolo[1,2-c]pyrimidines as Capsid Assembly Inhibitors for HBV Treatment” (ACS Med Chem Lett, 2017)
